ChEMBL document CHEMBL1158122, “Anti-inflammatory, anti-tumor-promoting, and cytotoxic activities of constituents of marigold (Calendula officinalis) flowers” (J Nat Prod, 2006)

How the values were obtained:
NCI-H322M = test: Cytotoxicity against human NCI-H322M cells after 48 hrs by SRB assay; type: functional
NCI-H460 = test: Cytotoxicity against human NCI-H460 cells after 48 hrs by SRB assay; type: functional; conditions: NCI-H460, 48 h
NCI-H522 = test: Cytotoxicity against human NCI-H522 cells after 48 hrs by SRB assay; type: functional; conditions: NCI-H522, 48 h
COLO 205 = test: Cytotoxicity against human COLO205 cells after 48 hrs by SRB assay; type: functional; conditions: COLO 205, 48 h
[1] = Cytotoxicity against human HCT 116 cells after 48 hrs by SRB assay; type: functional; conditions: HCT-116, 48 h
HT-29 = test: Cytotoxicity against human HT-29 cells after 48 hrs by SRB assay; type: functional; conditions: HT-29, 48 h
KM12 = test: Cytotoxicity against human KM12 cells after 48 hrs by SRB assay; type: functional; conditions: KM12, 48 h
SW-620 = test: Cytotoxicity against human SW620 cells after 48 hrs by SRB assay; type: functional; conditions: SW-620, 48 h
SF-268 = test: Cytotoxicity against human SF-268 cells after 48 hrs by SRB assay; type: functional; conditions: SF-268, 48 h
SF-295 = test: Cytotoxicity against human SF-295 cells after 48 hrs by SRB assay; type: functional; conditions: SF-295, 48 h
SNB-19 = test: Cytotoxicity against human SNB-19 cells after 48 hrs by SRB assay; type: functional; conditions: SNB-19, 48 h
U-251 = test: Cytotoxicity against human U251 cells after 48 hrs by SRB assay; type: functional; conditions: U-251, 48 h
Summary of the method: (§1)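 Tested in the NCI panel of 60 human tumour cell lines covering lung, colon, melanoma, renal, ovarian, breast and leukaemia. At least five concentrations were run in 10-fold dilutions starting from 10^-4 M. Exposure was continuous for 48 h. Growth or viability was estimated by sulforhodamine B protein staining, and GI50 values were reported.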

Malme-3M = test: Cytotoxicity against human MALME-3M cells after 48 hrs by SRB assay; type: functional
SK-MEL-2 = test: Cytotoxicity against human SK-MEL-2 cells after 48 hrs by SRB assay; type: functional; conditions: SK-MEL-2, 48 h
SK-MEL-5 = test: Cytotoxicity against human SK-MEL-5 cells after 48 hrs by SRB assay; type: functional; conditions: SK-MEL-5, 48 h
UACC-257 = test: Cytotoxicity against human UACC-257 cells after 48 hrs by SRB assay; type: functional; conditions: UACC-257, 48 h; summary of the method: as §1
UACC-62 = test: Cytotoxicity against human UACC-62 cells after 48 hrs by SRB assay; type: functional; conditions: UACC-62, 48 h; summary of the method: as §1
IGROV-1 = test: Cytotoxicity against human IGROV1 cells after 48 hrs by SRB assay; type: functional; conditions: IGROV-1, 48 h
OVCAR-3 = test: Cytotoxicity against human OVCAR-3 cells after 48 hrs by SRB assay; type: functional; conditions: OVCAR-3, 48 h
OVCAR-5 = test: Cytotoxicity against human OVCAR5 cells after 48 hrs by SRB assay; type: functional; conditions: OVCAR-5, 48 h
OVCAR-8 = test: Cytotoxicity against human OVCAR8 cells after 48 hrs by SRB assay; type: functional; conditions: OVCAR-8, 48 h
786-0 = test: Cytotoxicity against human 786-0 cells after 48 hrs by SRB assay; type: functional; conditions: 786-0, 48 h
NCI-H23 = test: Cytotoxicity against human NCI-H23 cells after 48 hrs by SRB assay; type: functional; conditions: NCI-H23, 48 h
CAKI-1 = test: Cytotoxicity against human Caki-1 cells after 48 hrs by SRB assay; type: functional; conditions: CAKI-1, 48 h
RXF 393 = test: Cytotoxicity against human […] cells after 48 hrs by SRB assay; type: functional; conditions: RXF 393, 48 h
SN12C = test: Cytotoxicity against human SN12C cells after 48 hrs by SRB assay; type: functional
TK-10 = test: Cytotoxicity against human TK-10 cells after 48 hrs by SRB assay; type: functional; conditions: TK-10, 48 h; summary of the method: as §1
UO-31 = test: Cytotoxicity against human UO-31 cells after 48 hrs by SRB assay; type: functional; conditions: UO-31, 48 h; summary of the method: as §1
PC-3 = test: Cytotoxicity against human PC-3 cells after 48 hrs by SRB assay; type: functional; conditions: PC-3, 48 h
MCF7 = test: Cytotoxicity against human MCF7 cells after 48 hrs by SRB assay; type: functional; conditions: MCF7, 48 h
NCI/ADR-RES = test: Cytotoxicity against human NCI/ADR-RES cells after 48 hrs by SRB assay; type: functional
MDA-MB-231 = test: Cytotoxicity against human MDA-MB-231 cells after 48 hrs by SRB assay; type: functional; conditions: MDA-MB-231, 48 h
[2] = Cytotoxicity against human Hs 578T cells after 48 hrs by SRB assay; type: functional
MDA-MB-435 = test: Cytotoxicity against human MDA-MB-435 cells after 48 hrs by SRB assay; type: functional; conditions: MDA-MB-435, 48 h
BT-549 = test: Cytotoxicity against human BT-549 cells after 48 hrs by SRB assay; type: functional; conditions: BT-549, 48 h
T47D = test: Cytotoxicity against human T47D cells after 48 hrs by SRB assay; type: functional; summary of the method: as §1
HCT-15 = test: Cytotoxicity against human HCT-15 cells after 48 hrs by SRB assay; type: functional; conditions: HCT-15, 48 h
Raji [3] = test: Inhibition of TPA-induced EBV-early antigen activation in human Raji cells at 1000 molar ratio relative to TPA; type: cell-based; parameters: scale not given: the % may be the effect or the level left; conditions: human gammaherpesvirus 4
Raji [4] = test: Inhibition of TPA-induced EBV-early antigen activation in human Raji cells at 500 molar ratio relative to TPA; type: cell-based; parameters: scale not given: the % may be the effect or the level left; conditions: human gammaherpesvirus 4
Raji [5] = test: Inhibition of TPA-induced EBV-early antigen activation in human Raji cells at 100 molar ratio relative to TPA; type: cell-based; parameters: scale not given: the % may be the effect or the level left; conditions: human gammaherpesvirus 4
Raji [6] = test: Inhibition of TPA-induced EBV-early antigen activation in human Raji cells at 10 molar ratio relative to TPA; type: cell-based; parameters: scale not given: the % may be the effect or the level left; conditions: human gammaherpesvirus 4
[7] = Inhibition of TPA-induced EBV-early antigen activation in human Raji cells relative to TPA; type: cell-based, human gammaherpesvirus 4
[8] = Cytotoxicity against human Raji cells assessed as cell viability at 1000 molar ratio; type: cell-based; conditions: read-out: Activity
Summary of the method: (§2)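 Raji cells were treated with 32 pmol TPA to induce EBV early antigen activation. The test agent was added at 10, 100, 500 or 1000 mol ratio relative to TPA, and Raji cell viability was measured alongside EA activation.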

[9] = Cytotoxicity against human Raji cells assessed as cell viability at 500 molar ratio; type: cell-based; conditions: read-out: Activity; summary of the method: as §2
[10] = Cytotoxicity against human Raji cells assessed as cell viability at 100 molar ratio; type: cell-based; conditions: read-out: Activity; summary of the method: as §2
[11] = Cytotoxicity against human Raji cells assessed as cell viability at 10 molar ratio; type: cell-based; conditions: read-out: Activity; summary of the method: as §2
Mus musculus = test: Antiinflammatory activity against TPA-induced ear edema in mouse; type: functional
Summary of the method: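 Specific-pathogen-free female ICR mice were housed five per cage at 24 ± 2 °C. Inflammation was induced on the ear with TPA at 1 µg/ear, and the test agent was applied per ear. Ear edema inhibition was expressed as ID50 in mg per ear.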

CCRF-CEM = test: Cytotoxicity against human CCRF-CEM cells after 48 hrs by SRB assay; type: functional
K562 = test: Cytotoxicity against human K-562 cells after 48 hrs by SRB assay; type: functional; conditions: K562, 48 h
MOLT-4 = test: Cytotoxicity against human MOLT-4 cells after 48 hrs by SRB assay; type: functional; conditions: MOLT-4, 48 h
RPMI-8226 = test: Cytotoxicity against human RPMI8226 cells after 48 hrs by SRB assay; type: functional; conditions: RPMI-8226, 48 h
A549 = test: Cytotoxicity against human A549 cells after 48 hrs by SRB assay; type: functional; conditions: A549, 48 h
EKVX = test: Cytotoxicity against human EKVX cells after 48 hrs by SRB assay; type: functional
HOP-62 = test: Cytotoxicity against human HOP-62 cells after 48 hrs by SRB assay; type: functional; conditions: HOP-62, 48 h
HOP-92 = test: Cytotoxicity against human HOP-92 cells after 48 hrs by SRB assay; type: functional; conditions: HOP-92, 48 h
NCI-H226 = test: Cytotoxicity against human NCI-H226 cells after 48 hrs by SRB assay; type: functional; conditions: NCI-H226, 48 h

IC50 [7]: 470 molar ratio
SMILES: CC1(C)CC[C@]2(C(=O)O)CC[C@]3(C)C(=CC[C@@H]4[C@@]5(C)CC[C@H](O[C@@H]6O[C@H](C(=O)O)[C@@H](O)[C@H](O[C@@H]7O[C@H](CO)[C@H](O)[C@H](O)[C@H]7O)[C@H]6O[C@@H]6O[C@H](CO)[C@@H](O)[C@H](O)[C@H]6O)C(C)(C)[C@@H]5CC[C@]43C)[C@@H]2C1 [CALENDULAGYCOSIDE B]
GI50 (NCI-H322M): 26 µM | GI50 (NCI-H460): > 100 µM | GI50 (NCI-H522): 38.4 µM | GI50 (COLO 205): > 100 µM | GI50 [1]: > 100 µM | GI50 (HT-29): 40.9 µM | GI50 (KM12): > 100 µM | GI50 (SW-620): > 100 µM | GI50 (SF-268): > 100 µM | GI50 (SF-295): 31 µM | GI50 (SNB-19): > 100 µM | GI50 (U-251): 32.3 µM | GI50 (Malme-3M): 79.9 µM | GI50 (SK-MEL-2): > 100 µM | GI50 (SK-MEL-5): > 100 µM | GI50 (UACC-257): > 100 µM | GI50 (UACC-62): 23 µM | GI50 (IGROV-1): > 100 µM | GI50 (OVCAR-3): > 100 µM | GI50 (OVCAR-5): > 100 µM | GI50 (OVCAR-8): > 100 µM | GI50 (786-0): > 100 µM | GI50 (NCI-H23): 20.2 µM | GI50 (CAKI-1): > 100 µM | GI50 (RXF 393): > 100 µM | GI50 (SN12C): 84 µM | GI50 (TK-10): > 100 µM | GI50 (UO-31): 63.5 µM | GI50 (PC-3): 20.6 µM | GI50 (MCF7): 53.5 µM | GI50 (NCI/ADR-RES): > 100 µM | GI50 (MDA-MB-231): 45 µM | GI50 [2]: 97.4 µM | GI50 (MDA-MB-435): > 100 µM | GI50 (BT-549): > 100 µM | GI50 (T47D): > 100 µM | GI50 (HCT-15): 94.6 µM | Activity (Raji [3]): 5.1% | Activity (Raji [4]): 40.3% | Activity (Raji [5]): 69.2% | Activity (Raji [6]): 100% | viability at 1000 molar ratio [8]: 70% | viability at 500 molar ratio [9]: > 80% | viability at 100 molar ratio [10]: > 80% | viability at 10 molar ratio [11]: > 80% | ID50 (Mus musculus): 0.05 mg | GI50 (CCRF-CEM): > 100 µM | GI50 (K562): 81.1 µM | GI50 (MOLT-4): 86.3 µM | GI50 (RPMI-8226): 50.9 µM | GI50 (A549): > 100 µM | GI50 (EKVX): > 100 µM | GI50 (HOP-62): > 100 µM | GI50 (HOP-92): > 100 µM | GI50 (NCI-H226): > 100 µM
